The values below come from ChEMBL document CHEMBL1128306, “Design, synthesis, and evaluation of A/C/D-ring analogs of the fungal metabolite K-76 as potential complement inhibitors” (J Med Chem, 1995).

Test [1] is described as follows: Inhibitory activity against hemolysis (complement-mediated erythrocyte lysis) of antibody-sensitized sheep erythrocytes using human serum as complementary source. Format: functional. In short, it runs like this: (§1)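 Antibody-sensitized sheep erythrocytes were exposed to compounds and to human serum in 0.1 M HEPES, 0.15 N NaCl, pH 7.4. Serum dilution was pre-set to lyse 80–90% of cells. Incubation 60 min at 37 °C, then centrifugation and supernatant A410 for hemoglobin release. Triplicate controls without serum were subtracted. Inhibition is relative to the no-compound sample.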

Test [2] is described as follows: Inhibitory activity against hemolysis of antibody-sensitized sheep erythrocytes using human serum as complementary source in multiple assay. Format: functional. The method, boiled down: as §1
Test [3] can be described thus: Inhibitory activity against C5a production by activated human serum complement. Format: functional. In short, it runs like this: (§2)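 Human serum aliquots (400 μL) equilibrated at 37 °C with varying compound concentrations in 0.1 M Hepes, 0.15 N NaCl, pH 7.4. Complement activated with heat-aggregated IgG at 14 mg/mL, 10 min at 37 °C. C3a[desArg] and C5a[desArg] were measured by radioimmunoassay. Triplicates were averaged. Fractional inhibition is relative to the no-compound sample and the background without aggregated IgG.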

The species named for test [4] is Homo sapiens. The test can be described thus: Inhibitory activity against mitogen-stimulated PBL proliferation. The format is functional.
For test [5], the system named is T-cell. The test can be described thus: Inhibitory activity against lectin-stimulated T cell proliferation. Format: functional, cell-based.
Test [6] is filed under the species Homo sapiens. The test can be described thus: Inhibitory activity against mitogen-stimulated PBL proliferation; Range 1.7-2.8 mM. Format: functional.
A short description of test [7]: (§3) Compound was tested to inhibit the production of C5a relative to C3a. Format: functional, Homo sapiens. In short, it runs like this:
as §2

The nature of test [8]: as §3. The format is functional, Homo sapiens. In short, it runs like this:
as §2
The source holds these as a separate data set.

The term IC50 denotes the concentration that gives 50% inhibition. Turning to `C[C@@H]1CCC2C(C)(C)[C@H](O)[C@H](O)C[C@]2(C)[C@@]12Cc1c(O)cc(C(=O)O)c(C=O)c1O2` (stereo not given in full), the half-maximal inhibitory concentration (IC50) came to 300 µM in test [1] (read-out: IC50), 570 µM in test [2], 3000 µM in test [3] and 500 µM in test [4]. For the same molecule, the inhibition result in test [5] is recorded as “Inhibit”.

`COc1ccc(C(=O)O)c2c1CC(C)(C1CC=C(C)CC1)O2` (stereo not given): the IC50 is below 2800 µM in test [6], 8000 µM in test [7] and 6000 µM in test [8].

As to `CC1=CCC(C2(C)Cc3c(O)ccc(C(=O)O)c3O2)CC1` (stereo not given), the IC50 entry in test [1] was “Less Effective”; in test [6], below 2800 µM.
